Reference: publication PMC11382121 (Molecular Metabolism, 2024)

Key:
[1] = Pharmacokinetics in Göttingen minipigs; format: in vivo; settings: female, minipig, plasma, sc, 3 nmol/kg
Summary of the method: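 Two female Göttingen minipigs (30–35 kg) per test compound, each given a single SC dose of 3 nmol/kg (0.04 mL/kg) in the inguinal fold or behind the ear. Up to 10 blood samples were drawn via an ear-vein central venous catheter to 129 h into chilled EDTA tubes. Plasma (2000 RCF, 15 min, 4 °C) was frozen and assayed by LC-MS/MS. Half-life came from a one-phase exponential decay fit.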

humans = settings: exposure levels capable of fully blocking the GIPR; cited from earlier work
[2] = test system: HFD-induced obese cynomolgus monkeys; experiment: Efficacy study in obese non-human primates; format: in vivo, M. fascicularis; settings: 42-day daily SC treatment

Work on CC[C@H](C)[C@H](NC(=O)[C@H](CC(C)C)NC(=O)[C@H](Cc1c[nH]c2ccccc12)NC(=O)[C@H](CCC(N)=O)NC(=O)[C@@H](NC(=O)[C@H](Cc1ccccc1)NC(=O)[C@H](C)NC(=O)[C@H](CCCCNC(=O)COCCOCCNC(=O)COCCOCCNC(=O)CC[C@H](NC(=O)CCCCCCCCCCCCCCCCCCC(=O)O)C(=O)O)NC(=O)[C@H](CCC(N)=O)NC(=O)[C@H](C)NC(=O)[C@@H](NC(=O)[C@H](CCCCN)NC(=O)[C@H](CC(=O)O)NC(=O)[C@H](CC(C)C)NC(=O)C(C)(C)NC(=O)[C@@H](NC(=O)[C@H](CO)NC(=O)[C@H](Cc1ccc(O)cc1)NC(=O)[C@H](CC(=O)O)NC(=O)[C@H](CO)NC(=O)[C@@H](NC(=O)[C@H](Cc1ccccc1)NC(=O)[C@@H](NC(=O)CNC(=O)[C@H](CCC(=O)O)NC(=O)C(C)(C)NC(=O)[C@@H](N)Cc1ccc(O)cc1)[C@@H](C)O)[C@@H](C)O)[C@@H](C)CC)[C@@H](C)CC)C(C)C)C(=O)N[C@@H](C)C(=O)NCC(=O)NCC(=O)N1CCC[C@H]1C(=O)N[C@@H](CO)C(=O)N[C@@H](CO)C(=O)NCC(=O)N[C@@H](C)C(=O)N1CCC[C@H]1C(=O)N1CCC[C@H]1C(=O)N1CCC[C@H]1C(=O)N[C@@H](CO)C(N)=O [Tirzepatide] yielded an AUC(0-inf) [1] of 4.12 µM·h and a half-life [1] of 3.46 days.
In the case of CC[C@H](C)[C@H](NC(=O)[C@H](CO)NC(=O)[C@H](Cc1ccc(O)cc1)NC(=O)[C@H](CC(=O)O)NC(=O)[C@H](CO)NC(=O)[C@@H](NC(=O)[C@H](Cc1ccccc1)NC(=O)[C@@H](NC(=O)CNC(=O)[C@@H](N)CCC(=O)O)[C@@H](C)O)[C@@H](C)CC)C(=O)N[C@@H](C)C(=O)N[C@@H](CCSC)C(=O)N[C@@H](CC(=O)O)C(=O)N[C@@H](CCCCN)C(=O)N[C@H](C(=O)N[C@@H](Cc1c[nH]cn1)C(=O)N[C@@H](CCC(N)=O)C(=O)N[C@@H](CCC(N)=O)C(=O)N[C@@H](CC(=O)O)C(=O)N[C@@H](Cc1ccccc1)C(=O)N[C@H](C(=O)N[C@@H](CC(N)=O)C(=O)N[C@@H](Cc1c[nH]c2ccccc12)C(=O)N[C@@H](CC(C)C)C(=O)N[C@@H](CC(C)C)C(=O)N[C@@H](C)C(=O)N[C@@H](CCC(N)=O)C(=O)N[C@@H](CCCCN)C(N)=O)C(C)C)[C@@H](C)CC [GIP(3–30)NH2], the “nausea, comfort or other side effects” value (humans) is given as “no alterations in nausea, comfort, or any other side effects”.
With CCCCCCCCCCCCCCCC(=O)N[C@@H](CCC(=O)NCCCC[C@H](NC(=O)[C@H](C)NC(=O)[C@H](C)NC(=O)[C@H](CCC(N)=O)NC(=O)CNC(=O)[C@H](CCC(=O)O)NC(=O)[C@H](CC(C)C)NC(=O)[C@H](Cc1ccc(O)cc1)NC(=O)[C@H](CO)NC(=O)[C@H](CO)NC(=O)[C@@H](NC(=O)[C@H](CC(=O)O)NC(=O)[C@H](CO)NC(=O)[C@@H](NC(=O)[C@H](Cc1ccccc1)NC(=O)[C@@H](NC(=O)CNC(=O)[C@H](CCC(=O)O)NC(=O)[C@H](C)NC(=O)[C@@H](N)Cc1cnc[nH]1)[C@@H](C)O)[C@@H](C)O)C(C)C)C(=O)N[C@@H](CCC(=O)O)C(=O)N[C@@H](Cc1ccccc1)C(=O)N[C@H](C(=O)N[C@@H](C)C(=O)N[C@@H](Cc1c[nH]c2ccccc12)C(=O)N[C@@H](CC(C)C)C(=O)N[C@H](C(=O)N[C@@H](CCCNC(=N)N)C(=O)NCC(=O)N[C@@H](CCCNC(=N)N)C(=O)NCC(=O)O)C(C)C)[C@@H](C)CC)C(=O)O [Liraglutide] the “tolerability / side effects” value [2] was “one NHP in the liraglutide monotreatment group that stopped eating and drinking”.
